The values that follow come from article PMC12486158 (Analytical biochemistry, 2025).

Format in all cases: biochemical
Experiment [1] deals with T1, Homo sapiens SAMHD1 (Homo sapiens, UniProt Q9Y3Z3). Description: Steady-state kinetics of activated SAMHD1 with dTTP. The note with it: read-out: KM of dTTP; 100 nM SAMHD1 activated with GTP and dATP, dTTP 8.4-500 μM. Summed up: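 Recombinant SAMHD1 (HisTrap, then size-exclusion purified) pre-activated stepwise with GTP then dATP, diluted, and mixed with MESG/PNP/Ppx1/PPase coupling cocktail. Final: 100 nM enzyme, 10 μM GTP, 500 nM dATP, 500 μM MESG, […], 10 nM Ppx1 and PPase. Buffer: HEPES pH 8.0, NaCl, MgCl2, TCEP, glycerol. dTTP 8.4–500 μM. A360 over 20 min. Rates corrected for 3 Pi/dTTP. Michaelis-Menten fit. Three independent experiments.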

Experiment [2] deals with T1, Homo sapiens SAMHD1. Description: Lineweaver-Burk plot and mechanism of inhibition of SAMHD1. Summed up:
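Same GTP/dATP pre-activation and coupled MESG/PNP/Ppx1/PPase system. Final: 100 nM SAMHD1, 10 μM GTP, 500 nM dATP, 5 mM MgCl2. Reactions started with inhibitor (up to 4 μM) premixed into dTTP stocks of 0.625–10 mM. A360 followed for 20 min. Initial rates shown as a double-reciprocal plot and globally fitted to a competitive-inhibition equation for Kis. Mean ± SD of three independent experiments.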

The target of experiment [3] is T1, Homo sapiens SAMHD1. Description: Tight-binding inhibition of SAMHD1. The note with it: read-out: Ki (Morrison equation, tight-binding); 100 nM SAMHD1, 500 μM dTTP (5×KM), eq. 4 & 5.

T1 sequence (Q9Y3Z3 114-626): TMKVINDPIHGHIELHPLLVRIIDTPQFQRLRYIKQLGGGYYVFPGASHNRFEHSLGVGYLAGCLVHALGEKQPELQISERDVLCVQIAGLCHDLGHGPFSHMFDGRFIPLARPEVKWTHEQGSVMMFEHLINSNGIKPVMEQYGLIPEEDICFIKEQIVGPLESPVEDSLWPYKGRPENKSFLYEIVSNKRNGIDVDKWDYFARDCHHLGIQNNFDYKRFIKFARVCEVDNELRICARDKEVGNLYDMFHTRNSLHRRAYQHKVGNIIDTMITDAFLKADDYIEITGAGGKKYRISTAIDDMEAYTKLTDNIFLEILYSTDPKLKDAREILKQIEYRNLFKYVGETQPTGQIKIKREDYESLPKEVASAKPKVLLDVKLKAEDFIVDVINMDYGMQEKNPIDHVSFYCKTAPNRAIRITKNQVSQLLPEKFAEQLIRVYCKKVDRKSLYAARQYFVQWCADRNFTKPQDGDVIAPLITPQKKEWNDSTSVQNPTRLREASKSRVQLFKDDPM

What is called Km is the substrate concentration at which the rate is half of its maximum. As for `Cc1cn([C@H]2C[C@H](O)[C@@H](COP(=O)(O)OP(=O)(O)OP(=O)(O)O)O2)c(=O)[nH]c1=O` [dTTP, 2’-Deoxythymidine-5’-triphosphate], the Km in experiment [1] came out at 102 ± 9.4 µM.

By Ki is commonly meant the dissociation constant of the complex between target and ligand, obtained from inhibition or displacement. Consider `Nc1nc2c(ncn2[C@H]2C[C@H](O)[C@@H](COP(=O)(O)NP(=O)(O)OP(=O)(O)O)O2)c(=O)[nH]1` [dGPNPP, 2'-Deoxyguanosine-5'-[(α,β)-imido]triphosphate], for which, in experiment [2] (double-reciprocal Lineweaver-Burk plot, varied dTTP), the Mode of inhibition entry is on record as “competitive inhibition”. Further, the “Kis (global inhibition constant, competitive fit)” value in experiment [2] (varied dTTP and dGPNPP (up to 4 μM), global fit) was determined as 53 ± 7.0 nM. Moreover, the inhibition constant (Ki) in experiment [3] was determined as 25 ± 7 nM. On to `Nc1ccn([C@H]2C[C@H](O)[C@@H](COP(=O)(O)NP(=O)(O)OP(=O)(O)O)O2)c(=O)n1` [dCPNPP, 2'-Deoxycytidine-5'-[(α,β)-imido]triphosphate], for which the Ki in experiment [3] worked out at 67 ± 8 nM.
